Measured values reported in ChEMBL document CHEMBL2146381, “Structure-activity relationship (SAR) study of ethyl 2-amino-6-(3,5-dimethoxyphenyl)-4-(2-ethoxy-2-oxoethyl)-4H-chromene-3-carboxylate (CXL017) and the potential of the lead against multidrug resistance in cancer treatment” (J Med Chem, 2012).

Experiments:
HL-60 [1] = assay: Cytotoxicity against human HL60 cells assessed as cell viability after 48 hrs by celltiter-blue assay; type: functional, cell-based; conditions: HL-60, 48 h
Procedure, shortened: (§1)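 Tumour cell growth inhibition was measured in vitro, following the lab's established procedure. IC50 values are the mean of at least two independent experiments, each run in triplicate.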

K562 [2] = assay: Ratio of IC50 for doxorubicin-resistant human K562 cells to IC50 for human K562 cells; type: functional
Procedure, shortened: (§2)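 Each resistant subline and its matched parental line were tested in the same growth-inhibition assay, with IC50 taken as the mean of at least two independent experiments in triplicate. The MDR/parental IC50 ratio is reported as relative sensitivity: above 1 means resistance, below 1 means collateral sensitivity. Parental lines came from different sources for each resistant pair.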

HL-60 [3] = assay: Ratio of IC50 for doxorubicin-resistant human HL60 cells to IC50 for human HL60 cells; type: functional; procedure, shortened: as §2
K562 [4] = assay: Ratio of IC50 for human K562/HHT300 cells to IC50 for human K562 cells; type: functional; procedure, shortened: as §2
CCRF-CEM [5] = assay: Ratio of IC50 for human CCRF-CEM/C2 cells IC50 for human CCRF-CEM cells; type: functional; procedure, shortened: as §2
HL-60 [6] = assay: Ratio of IC50 for human HL60/ADR cells to IC50 for human HL60 cells; type: functional; procedure, shortened: as §2
HL-60 [7] = assay: Ratio of IC50 for daunorubicin-resistant human HL60 cells to IC50 for human HL60 cells; type: functional; procedure, shortened: as §2
HL-60 [8] = assay: Ratio of IC50 for human HL60/MX2 cells to IC50 for human HL60 cells; type: functional; procedure, shortened: as §2
CCRF-CEM [9] = assay: Ratio of IC50 for human CCRF-CEM/VM-1-5 cells IC50 for human CCRF-CEM cells; type: functional; procedure, shortened: as §2
CCRF-CEM [10] = assay: Cytotoxicity against human CCRF-CEM cells assessed as cell viability after 48 hrs by celltiter-blue assay; type: functional, cell-based; procedure, shortened: as §1
CCRF-CEM [11] = assay: Ratio of IC50 for human CCRF-CEM/VLB100 cells IC50 for human CCRF-CEM cells; type: functional; procedure, shortened: as §2
K562 [12] = assay: Cytotoxicity against human K562 cells assessed as cell viability after 48 hrs by celltiter-blue assay; type: functional, cell-based; conditions: K562, 48 h; procedure, shortened: as §1

| SMILES | IC50 (HL-60 [1]) [µM] | further results |
| --- | --- | --- |
| CC(C)(C)c1ccc(NC(=S)N/N=C2\C(=O)Nc3ccccc32)cc1 | 6.8 | Ratio IC50 (K562 [2]): 0.47; Ratio IC50 (HL-60 [3]): 1; Ratio IC50 (K562 [4]): 0.43; Ratio IC50 (CCRF-CEM [5]): 0.58; Ratio IC50 (HL-60 [6]): 0.47; Ratio IC50 (HL-60 [7]): 0.64; Ratio IC50 (HL-60 [8]): 0.86; Ratio IC50 (CCRF-CEM [9]): 2.1; IC50 (CCRF-CEM [10]): 7.05 µM; Ratio IC50 (CCRF-CEM [11]): 0.66; IC50 (K562 [12]): 26.9 µM |
| COC(=O)CC1C(C(=O)OC)=C(N)Oc2ccc(-c3cc(OC)cc(OC)c3)cc21 (racemic) | 2.42 |  |
| CCOC(=O)CC1C(C(=O)OC)=C(N)Oc2ccc(-c3cc(OC)cc(OC)c3)cc21 (racemic) | 10.8 |  |
| COc1cc(OC)cc(-c2ccc3c(c2)C(CC(=O)OCC2CO2)C(C(=O)OCC2CO2)=C(N)O3)c1 (racemic) | > 80 |  |
| CCOC(=O)CC1C(C#N)=C(N)Oc2ccc(-c3cc(OC)cc(OC)c3)cc21 (racemic) | 19.6 |  |
| CCOC(=O)CC1C(c2nc(-c3ccc(OC)cc3)no2)=C(N)Oc2ccc(-c3cc(OC)cc(OC)c3)cc21 (racemic) | > 80 |  |
| CCOC(=O)CC1C(C(=O)OCC)=C(N)Oc2ccc(-c3ccccc3F)cc21 (racemic) | 73 |  |
| CCOC(=O)CC1C(C(=O)OCC)=C(N)Oc2ccc(-c3cccc(F)c3)cc21 (racemic) | 76.4 |  |
| CCOC(=O)CC1C(C(=O)OCC)=C(N)Oc2ccc(-c3ccc(F)cc3)cc21 (racemic) | 72.1 |  |
| CCOC(=O)CC1C(C(=O)OCC)=C(N)Oc2ccc(-c3ccc(F)cc3F)cc21 (racemic) | 76.6 |  |
| CCOC(=O)CC1C(C(=O)OCC)=C(N)Oc2ccc(-c3cc(F)cc(F)c3)cc21 (racemic) | 35.9 |  |
| CCOC(=O)CC1C(C(=O)OCC)=C(N)Oc2ccc(-c3ccco3)cc21 (racemic) | > 80 |  |
| CCOC(=O)CC1C(C(=O)OCC)=C(N)Oc2ccc(-c3cccs3)cc21 (racemic) | > 80 |  |
| CCOC(=O)CC1C(C(=O)OCC)=C(N)Oc2ccc(-c3ccccn3)cc21 (racemic) | 76.9 |  |
| CCOC(=O)CC1C(C(=O)OCC)=C(N)Oc2ccc(-c3cccnc3)cc21 (racemic) | 21.5 |  |
| CCOC(=O)CC1C(C(=O)OCC)=C(N)Oc2ccc(-c3ccncc3)cc21 (racemic) | 10.2 |  |
| CCOC(=O)CC1C(C(=O)OCC)=C(N)Oc2ccc(-c3cncnc3)cc21 (racemic) | 37.9 |  |
| CCOC(=O)CC1C(C(=O)OCC)=C(N)Oc2ccc(-c3ccnc(OC)c3)cc21 (racemic) | 10.2 |  |
| CCOC(=O)CC1C(C(=O)OCC)=C(N)Oc2ccc(-c3cccc(N)c3)cc21 (racemic) | 20.2 |  |
| C#CCOC(=O)CC1C(C(=O)OCC)=C(N)Oc2ccc(-c3cccc(N)c3)cc21 (racemic) | 3.4 |  |
| C#CCOC(=O)CC1C(C(=O)OCC#C)=C(N)Oc2ccc(-c3cccc(NCCO)c3)cc21 (racemic) | 0.63 |  |
| C#CCOC(=O)CC1C(C#N)=C(N)Oc2ccc(-c3cccc(N)c3)cc21 (racemic) | 43.9 |  |
| CCOC(=O)CC1C(C(=O)OCC)=C(N)Oc2ccc(-c3ccc(N)cc3)cc21 (racemic) | 22.3 |  |
